Data from publication PMC6612960 (Drug Design, Development and Therapy, 2019).

What was measured:
[1] = test system: K562/MDR cells; experiment: MTT assay, K562/MDR cells; type: cell-based, human; details: K562/MDR vs K562
[2] = test system: Peripheral blood mononuclear cells (PBMCs); experiment: Trypan Blue dye exclusion, PBMCs; type: cell-based; details: 2 μM, 24 hours, mouse PBMCs
Summary of the method: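 PBMCs from mouse blood isolated by Ficoll density gradient and seeded at 5×10^5 cells/well in 12-well plates in RPMI 1640 with 10% FBS. Treated with test compound (2, 4, 10 μM), PBS or melittin at 37°C for 24 h. Stained with 0.4% Trypan Blue for 5 min, washed three times in PBS and viewed by fluorescence microscopy.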

[3] = test system: K562/MDR cells; experiment: Confocal laser scanning microscopy, K562/MDR; type: cell-based, human; details: incubation 30 minutes
Summary of the method: (§1)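 Cells exposed to FITC-labelled peptide for 30 min in the dark, harvested, rinsed three times in PBS and imaged at once by CLSM (488 nm argon excitation for FITC). For mitochondrial co-localisation, cells were then given 30 nM rhodamine 123 for 30 min in the dark, washed and imaged with 488 nm (FITC) and 525 nm (rhodamine 123) laser lines.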

[4] = test system: erythrocytes; experiment: Peptide binding assay; type: cell-based; details: mouse erythrocytes, 30 minutes, 37°C, flow cytometry
Summary of the method: (§2)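 Cells (human lines or mouse erythrocytes) resuspended in PBS at 1×10^6/ml and exposed to FITC-labelled peptide at 37°C for 30 min in the dark. Washed in PBS and read by flow cytometry as mean fluorescence of 10,000 cells. Mean±SEM of three independent experiments.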

[5] = test system: HEK293 cells; experiment: Peptide binding assay; type: cell-based, human; details: HEK293, 30 minutes, 37°C, flow cytometry
Summary of the method: as §2

[6] = test system: Jurkat cells; experiment: Confocal laser scanning microscopy, Jurkat; type: cell-based, human; details: incubation 30 minutes
Summary of the method: as §1

[7] = test system: non-cancer cells; details: even at 120 μM; cited from earlier work
[8] = test system: leukemia cells (K562, THP-1, and U937 cells); details: read-out: IC50, anticancer activity in leukemia cells; cited from earlier work
[9] = test system: K562/MDR cells; experiment: LDH release, K562/MDR; type: cell-based, human; details: CM4 treatment (3, 9, 30 μM)
Summary of the method: (§3)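 Cells (1×10^5/mL) in RPMI 1640 held 4 h at 37°C, then exposed to peptide at 3, 9 or 30 μM for varying times. PBS and 2% Triton X-100 controls. Cell-free supernatant mixed with tetrazolium salt reagent; formazan read at 490 nm. Leakage % = [(A−C)/(P−C)]×100 (C = PBS, P = Triton). Mean±SEM of four independent experiments.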

[10] = test system: Jurkat cells; experiment: LDH release, Jurkat; type: cell-based, human; details: CM4 treatment (3, 9, 30 μM)
Summary of the method: as §3

COc1cccc2c1C(=O)c1c(O)c3c(c(O)c1C2=O)C[C@@](O)(C(=O)CO)C[C@@H]3O[C@H]1C[C@H](N)[C@H](O)[C@H](C)O1 [doxorubicin]
resistance of K562/MDR compared with K562 cells [1]: a certain resistence

CC[C@H](C)[C@H](NC(=O)CN)C(=O)NCC(=O)N[C@@H](C)C(=O)N[C@H](C(=O)N[C@@H](CC(C)C)C(=O)N[C@@H](CCCCN)C(=O)N[C@H](C(=O)N[C@@H](CC(C)C)C(=O)N[C@H](C(=O)N[C@H](C(=O)NCC(=O)N[C@@H](CC(C)C)C(=O)N1CCC[C@H]1C(=O)N[C@@H](C)C(=O)N[C@@H](CC(C)C)C(=O)N[C@H](C(=O)N[C@@H](CO)C(=O)N[C@@H](Cc1c[nH]c2ccccc12)C(=O)N[C@H](C(=O)N[C@@H](CCCCN)C(=O)N[C@@H](CCCNC(=N)N)C(=O)N[C@@H](CCCCN)C(=O)N[C@@H](CCCNC(=N)N)C(=O)N[C@@H](CCC(N)=O)C(=O)N[C@@H](CCC(N)=O)C(N)=O)[C@@H](C)CC)[C@@H](C)CC)[C@@H](C)O)[C@@H](C)O)C(C)C)C(C)C [melittin]
cytotoxicity of PBMCs [2]: 100%

FITC-myristoyl-CM4: fluorescein isothiocyanate labeled myristoyl-CM4 (GRWKIFKKIEKVGQNIRDGIVKAGPAVAVVGQAATI; not fully specified; FITC, myristoyl, C-terminal amide)
FITC signal on the cells (CLSM) [3]: stronger than the FITC-CM4 signal
fluorescence intensity on cells [4]: very weak
fluorescence intensity on cells [5]: very weak
FITC signal on the cells (CLSM) [6]: stronger than the FITC-CM4 signal

GRWKIFKKIEKVGQNIRDGIVKAGPAVAVVGQAATI-NH2 [CM4]
cytotoxicity towards non-cancer cells [7]: no cytotoxicity
IC50 [8]: 20 to 40 µM
LDH release [9]: Virtually no LDH was released
LDH release [10]: Virtually no LDH was released
